AHR act – activates the human aryl hydrocarbon receptor | P35869 | activation, % at 5 µM | actives 2.5% (n = 320,000) | AHR-responsive luciferase reporter cells, luminescence; in the data active means activation above about 47%
Target sequence (P35869 whole entry, looked up): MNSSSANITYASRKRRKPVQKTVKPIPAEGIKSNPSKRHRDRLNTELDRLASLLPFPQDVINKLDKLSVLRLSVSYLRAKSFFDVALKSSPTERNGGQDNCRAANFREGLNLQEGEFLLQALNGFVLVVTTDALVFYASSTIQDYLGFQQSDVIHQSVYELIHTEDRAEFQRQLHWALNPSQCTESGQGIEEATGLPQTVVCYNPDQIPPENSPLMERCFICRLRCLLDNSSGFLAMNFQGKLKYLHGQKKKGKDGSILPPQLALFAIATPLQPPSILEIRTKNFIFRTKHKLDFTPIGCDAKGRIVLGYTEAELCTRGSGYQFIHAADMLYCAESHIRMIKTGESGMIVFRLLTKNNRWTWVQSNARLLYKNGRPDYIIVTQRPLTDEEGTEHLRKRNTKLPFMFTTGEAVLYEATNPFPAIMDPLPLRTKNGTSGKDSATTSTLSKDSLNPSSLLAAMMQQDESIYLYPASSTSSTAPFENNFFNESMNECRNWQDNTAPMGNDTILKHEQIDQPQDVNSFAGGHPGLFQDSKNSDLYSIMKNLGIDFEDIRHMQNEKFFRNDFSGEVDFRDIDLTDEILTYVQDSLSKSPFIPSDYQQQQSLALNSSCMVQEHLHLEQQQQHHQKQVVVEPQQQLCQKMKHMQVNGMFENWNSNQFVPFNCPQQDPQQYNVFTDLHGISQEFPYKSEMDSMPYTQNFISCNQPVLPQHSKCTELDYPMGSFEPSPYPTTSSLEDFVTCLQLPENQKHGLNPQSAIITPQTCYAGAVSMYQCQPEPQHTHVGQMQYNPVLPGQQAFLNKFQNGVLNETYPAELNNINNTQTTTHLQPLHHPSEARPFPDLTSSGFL
FXN GAA850 act – frataxin GAA850 promoter activation; activation, % at 6 µM; actives 0.56% (n = 360,000); HEK293 lucGAA850 FXN promoter luciferase reporter, 24 h; percent of 10 µM SAHA response;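 active means activation above the average of all compounds screened plus 3 SD, cutoff fixed separately per campaign, cut at about 7.5% in these data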
HIF act – HIF pathway transcriptional activation | U2OS HRE-luciferase reporter, luminescence; normalized: DMSO 0%, desferrioxamine 100% | activation, % at 7.5 µM (by protocol) | actives 0.32% (n = 300,000);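 active means mean activation of at least 10% of the iron chelator positive control signal, with at least half of replicates also reaching 10%; inconclusive means mean and replicate majority disagree about reaching 10%; inactive means mean and most replicates under 10%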
ABCB6 inh MLPCN – inhibitors of human ABC transporter ABCB6 | Q9NP58 | K562-ABCB6 porphyrin accumulation, flow cytometry, 1 h; active compounds read low | fluorescence ratio to DMSO, % at 10 µM | actives 0.19% (n = 360,000) | AID 602162;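 active means fluorescence ratio to DMSO below 75%, the collection mean minus 3 SD; inconclusive means too few cells collected in the well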;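 further: signal is porphyrin accumulated inside mitochondria; lower ratio means ABCB6 inhibition with less porphyrin fluorescence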
SR-BI DiI inh – inhibitors of mouse SR-BI mediated HDL lipid uptake; Q61009; AID 488896; actives 0.96% (n = 320,000); inhibition, % at 12.5 µM; ldlA[mSR-BI] CHO cells, DiI-HDL uptake fluorescence, 3 h;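 active means mean replicate inhibition of at least 70% and a set share of replicates each scoring 70 or more; inconclusive means meets just one of the two criteria; inactive means fails both criteria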
SR-BI uptake up – enhances SR-BI lipid uptake from DiI-HDL. actives 0.096% (n = 320,000). CHO ldlA[mSR-BI] cells, DiI-HDL uptake fluorescence, 3 h; 100 = double the neutral-control signal. activation, % at 12.5 µM. AID 504775;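 active means mean replicate activation of at least 60% and every replicate at or above 60%; inconclusive means mean or all-replicate condition met, but not both; inactive means mean below 60% and not all replicates reaching 60%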
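Test system: SR-BI-overexpressing, LDLR-lacking CHO cells; Medium: Ham's F12 with 0.5% BSA, HEPES 25 mM, pH 7.4; Schedule: 3 h, 37 °C; Technique: bottom-read fluorescence, 550/595 nm.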
AHR act cf – human AHR activation, confirmation; activation, % at 9 µM; actives 87% (n = 2,300); human cells, AHR-responsive luciferase reporter, luminescence; AID 2845; shares compounds with AHR act; in the data active means activation above about 49%;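 further: HepG2 hepatoma cells carrying a DRE-driven firefly luciferase reporter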
PXR act counter – counter-screen for AHR activators: human PXR activators; shares compounds with AHR act; cell-based PXR reporter, luciferase luminescence; activation, % at 11.6 µM; actives 88% (n = 2,300); AID 434939; in the data active means activation above about 11%;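 further: human hepatoma DPX-2 cells expressing full-length human PXR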
Each line names hits and unclear results; the compound was inactive in the other large screens (follow-up assays come after a bar, where shown). Compounds with a hit are over-represented: about 3.9% of the library has one in this group of screens.

CCOc1ccc(NC(=O)c2cc3ccccc3cc2OC)cc1	AHR act 82.8 | AHR act cf 90.5
O=C1C2CCCCN2C(=O)N1CCN1CCN(c2ccc([N+](=O)[O-])cc2)CC1 (centres undefined)	none
COc1ccc2c(c1OC)C(=O)N(c1nccs1)C2	AHR act 81.6 | AHR act cf 148.5 | PXR act counter 17.0
COCC(=O)N(Cc1ccccc1)c1ccccn1	none
COc1cc(C(=O)NCCOc2cc(C)cc(C)c2)cc(OC)c1OC	none
Cc1cc(C)c2c3c(sc2n1)C(=O)N(c1ccccc1C)CC(=O)N3	none
COc1ccc(Br)cc1C(=O)Nc1cc(C)cc(C)c1	AHR act 113.4 | AHR act cf 100.3 | PXR act counter 18.2
Cc1c(-c2ccn[nH]2)cc(NC(=O)c2ccc(Cl)cc2)c(=O)n1N	AHR act 86 | AHR act cf 105
CC(Sc1ccc2c(c1)OCCO2)C(=O)Nc1ccc2c(c1)OCO2 (centres undefined)	none
CCn1c(-c2ccc([N+](=O)[O-])cc2)n[nH]c1=S	none
O=C(NCC1OCCc2ccccc21)c1ccco1 (centres undefined)	AHR act 86.1 | AHR act cf 129.2 | PXR act counter 14.2
Cc1c(/C=N\NC(=O)C2COc3ccc(C(C)(C)C)cc3O2)c2ccccc2n1C (centres undefined)	AHR act 79.2 | AHR act cf inactive | PXR act counter 65.6
Cc1c2ccccc2nc2c(F)c(N(C)C)c(F)c(F)c12	AHR act 122 | AHR act cf inactive | PXR act counter 46
O=C1NC[C@@H](Cc2ccc(O)cc2)N(CCc2cccc3ccccc23)C1=O	none
COc1cc2[nH]c(=S)n(Cc3ccco3)c(=O)c2cc1OC	AHR act 82 | AHR act cf 84 | PXR act counter 72
COC(=O)c1ccc(/C=C2\Oc3ccccc3NC2=O)cc1	none
COCCCNC(=O)CCCOc1ccccc1	none
COc1ccc(Cl)cc1NC(=O)NCC1CCN(Cc2cc(C)ccc2C)CC1	none
COc1ccc(C(=O)Nc2ccc3[nH]ncc3c2)cc1	none
N/C(=N\OC(=O)c1ccc(Br)o1)c1ccccn1	AHR act 79 | AHR act cf inactive | PXR act counter 22
O=[N+]([O-])c1cccn2cc(-c3ccc(Br)cc3)nc12	AHR act 107 | AHR act cf 214 | PXR act counter 17
Cc1ccnc(Nc2nc(-c3c(C)nc4sccn34)cs2)c1	none
COc1cc(C)nc(Nc2nc(C)c(C(C)=O)s2)n1	AHR act 108 | AHR act cf inactive | PXR act counter 11
Cc1cc(C)n(-c2nc3c(c(=O)[nH]c(=O)n3C)n2CCc2ccccc2)n1	AHR act 133 (no result: HIF act) | AHR act cf 84 | PXR act counter 67
CCN1CCCC1CNC(=O)Cn1nc(C)n2c(cc3cc(F)ccc32)c1=O (centres undefined)	none
CCCOc1ccccc1NC(=O)c1ccc(N)cc1	AHR act 101 | AHR act cf 117 | PXR act counter 47
COc1ccc(OC)c(Nc2nc(-c3sc(N)nc3C)cs2)c1	none
CCCc1[nH]nc2c1C1(C(=O)N(CC)c3ccccc31)C(C#N)=C(N)O2 (centres undefined)	none
Cn1c(=O)c2c(nc(/C=C/c3cccc(Cl)c3)n2C)n(C)c1=O	AHR act 86 (no result: FXN GAA850 act, ABCB6 inh MLPCN, SR-BI DiI inh, SR-BI uptake up) | AHR act cf 55
Cc1ccc(-n2cc3c(=O)n(C)c(=O)n(C)c3c2)cc1C	none
Cc1c(C)c(C)c2[nH]c(-c3ccc4c(c3)OCO4)nc2c1C	AHR act 101.5 | AHR act cf 102.1 | PXR act counter 50.4
CCc1ccc(-c2csc(-c3c[nH]c4ccccc34)n2)cc1	AHR act 87 | AHR act cf 124 | PXR act counter 29
COc1cc(OC)cc(C(=O)N(CN2CCCC2=O)c2ccccc2OC)c1	none
COc1ccc(C(C(=O)NCC2CCCO2)N(Cc2cccs2)C(=O)c2snc(C(N)=O)c2N)cc1OC (centres undefined)	none
Cc1c(C(=O)N/N=C/C(C)C)[nH]c2c([N+](=O)[O-])cccc12	AHR act 86 | AHR act cf inactive | PXR act counter 10
Nc1ccc2nc(-c3ccc(Cl)cc3)[nH]c2c1	AHR act 167.3 | AHR act cf 110.6 | PXR act counter 32.8
Cc1ccc2nc(SCc3nc4c(cnn4-c4ccccc4)c(=O)[nH]3)[nH]c2c1	AHR act 120.5 | AHR act cf inactive | PXR act counter 37.1
COc1ccc2nccc(/C=C/c3ccnc4ccc(OC)cc34)c2c1	AHR act 104.8 (no result: SR-BI DiI inh, SR-BI uptake up) | AHR act cf 95.6 | PXR act counter 33.7
COc1ccc(Cl)cc1C(=O)O/N=C(\N)c1ccccn1	none
CC1=NN(C(N)=S)C(=O)C1N=Nc1ccc(Br)cc1 (centres undefined)	none (no result: AHR act)
COc1ccc(-c2ccc(SCC(=O)N3CCOCC3)nn2)cc1OC	none
Cc1c(NC(=O)Cc2ccccc2)cccc1C(=O)NN1C(=O)c2ccccc2C1=O	none
COCCCn1nnnc1SCC(=O)Nc1nc2ccccc2s1	AHR act 112 | AHR act cf 101 | PXR act counter 61
COc1ccc(CCN2CC(C(=O)NCc3cccc4[nH]ccc34)CCC2=O)cc1 (centres undefined)	none
COc1ccc2noc3c2c1C(=O)c1ccccc1-3	none
COc1ccc(-c2csc(Nc3cc(C)ccn3)n2)cc1OC	none (no result: SR-BI DiI inh, SR-BI uptake up)
CCn1c(SCC(=O)Nc2ccc3c(c2)OCO3)nc2ccccc21	AHR act 93.0 | AHR act cf inactive | PXR act counter 82.3
Brc1ccccc1/C=N/Nc1ccccn1	none
Cc1nc2ccc(NC(=O)c3oc4ccc(F)cc4c3C)cc2s1	AHR act 86 (no result: HIF act) | AHR act cf 121 | PXR act counter 20
CC(C)[C@H](CO)Nc1nc(Nc2ccc(Cl)c(C(=O)O)c2)c2ncn(C(C)C)c2n1	none
